{"source": "paper PMC4976804", "about": "(Current Alzheimer research, 2015)", "key": {"[1]": {"system": "inducible N2aTau^4RDΔK280 cells", "experiment": "Inhibition of Tau aggregation in inducible N2a cells, ThS+ cells counted by FACS", "assay_type": "cell-based", "in_short": "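Inducible N2a-Tau4RDΔK280 cells in suspension, with 0.0005% (12 µM) ThS added. Tau induced with 1 µg/ml doxycycline. Compound at 60 µM, or 0–60 µM, for 4 days at 37 °C. Floating and adherent cells pooled, pelleted and PBS-washed. ThS+ cells counted by flow cytometry (ex 495/em 519 nm). Induced DMSO-treated sample set to 100%.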"}, "[2]": {"system": "N2a cells", "experiment": "Cell viability of uninduced N2a cells in the presence of compounds", "assay_type": "cell-based", "conditions": "60 µM compound, 4 days 37°C, untreated = 100%", "in_short": "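Uninduced N2a cells (no tau expression) grown 4 days at 37 °C in culture medium with test compound at 60 µM, or at several concentrations from 0 to 60 µM. Viability measured by MTT assay per kit instructions. Values normalised to the uninduced compound-untreated sample (100%).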"}}, "data": [{"smiles": "O=C(NNc1nc(-c2ccc([N+](=O)[O-])cc2)cs1)c1ccc2nc[nH]c2c1", "note": "[BSc3094]", "values": [{"measurement": "amount of ThS-positive cells (FACS), in words", "setting": "[1]; 15 µM in the medium, 4 days, N2a cells expressing K18ΔK280", "value": "decreases"}, {"measurement": "reduction of Tau^4RDΔK280 aggregation in N2a cells compared to control", "setting": "[1]; 60 µM compound, ThS+ cells by FACS", "value": 93, "unit": "%"}, {"measurement": "effectiveness in reducing aggregation in N2a cells relative to the best hits", "setting": "[1]; compared to our best hits", "value": "2-3"}, {"measurement": "viability N2a cells (MTT)", "setting": "[2]", "value": "101.9 ± 3.8", "unit": "%"}]}]}
